Laboratory results from publication PMC4445880 (ACS chemical biology, 2013).
“And” between values parts separate entries of the source, which are not always exact repeats. Equal values may be shown once.

Legend:
[1] = tested on: rat caudal arterial smooth muscle; experiment: RLC20 phosphorylation in rat caudal arterial smooth muscle; settings: 100 µM; 30 min CLa exposure
DAPK1 = DAPK1 (Homo sapiens, UniProt P53355); experiment: KINOMEscan active-site dependent competition binding assay; settings: from Kd values
DAPK3 = DAPK3 (Homo sapiens, UniProt O43293); experiment: as above; settings: DAPK3 (ZIPK); from Kd values
[2] = tested on: rat caudal arterial smooth muscle strips; experiment: Calyculin A induced contraction of rat caudal arterial smooth muscle strips; settings: 100 µM, calyculin A 0.5 mM; for maximum contractile force: 3 h
Summary of the method: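 Intact rat caudal arterial smooth muscle strips were contracted with calyculin A (0.5 mM, 3 h). This was done in the presence of vehicle (DMSO) or test compound at 100 µM. Maximal force was expressed as percent of an initial reference KCl contraction. Time to reach 50% of maximal contraction after calyculin A was also calculated.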

GFP-ZIPK = GFP-ZIPK (Homo sapiens, UniProt O43293); experiment: FLECS elution from γ-linked ATP Sepharose; format: binding; settings: for elution of GFP-ZIPK from ATP Sepharose: titration 0.1−300 µM
Summary of the method: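 Full-length ZIPK with N-terminal GFP was expressed in HEK293 cells. Crude lysate was bound to γ-linked ATP Sepharose for 0.5 h at 4 °C (pH 7.5, 60 mM MgCl₂), washed with high- then low-salt buffer, and split into 96-well filter plates. Test compound was added for 10 min at RT, as a 900 µM solution (screen) or 0.1−300 µM (titration), in 10% DMSO. Filtrate fluorescence was read at 485/535 nm. Controls were ATP 2−200 mM (positive) and 10% DMSO (negative). Hits were wells with >5000 counts (2.5 × background), checked by Western blot.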

aortic SM cells = experiment: RLC20 phosphorylation in aortic smooth muscle cells, basal and S1P stimulated; format: cell-based, human; settings: 50 µM, 30 min; for relative percent RLC20 phosphorylation, S1P stimulated state: S1P 0.25 µM
Summary of the method: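 A mouse aortic smooth muscle cell line was grown in AmnioMax with 10% FBS at 37 °C and 5% CO₂, then serum-starved for 16 h. Subconfluent cells were given S1P (0.25 µM, 5 min) or left basal. They were then treated with test compound (50 µM) or 0.1% DMSO for 30 min. Cells were lysed in 1% SDS, 300 mM NaCl and 50 mM Tris-HCl pH 7.5. Phospho-RLC20 was measured by Western blot and densitometry.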

CK1α = CK1α (Homo sapiens, UniProt P48729); experiment: 33P-ATP filter-binding kinase assay; format: biochemical; settings: read-out: % activity against kinase, kinome profile
Summary of the method: (§1)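 Kinome panel of 124 purified protein kinases run by an outside profiling centre using a ³³P-ATP filter-binding assay. Test compound was tested at 10 µM. Read-out is residual % enzyme activity.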

CaMK2 = experiment: 33P-ATP filter-binding kinase assay; format: biochemical, human; settings: read-out: % activity against kinase, kinome profile
Summary of the method: as §1

smMLCK = smMLCK (Homo sapiens, UniProt Q15746); experiment: 33P-ATP filter-binding kinase assay; format: biochemical
PKA = PKA (Homo sapiens, UniProt P17612); experiment: 33P-ATP filter-binding kinase assay; format: biochemical; settings: read-out: % activity against kinase, kinome profile
Summary of the method: as §1

PKN2 = PKN2 (Homo sapiens, UniProt Q16513); experiment: 33P-ATP filter-binding kinase assay; format: biochemical; settings: read-out: % activity against kinase, kinome profile
Summary of the method: as §1

PIM1 = PIM1 (Homo sapiens, UniProt P11309); experiment: 33P-ATP filter-binding kinase assay; format: biochemical
[3] = tested on: rabbit ileum smooth muscle; experiment: Ca2+-independent force development in rabbit ileum after MC-LR; settings: pCa 9.0; MC-LR 10 µM
[4] = tested on: human coronary artery smooth muscle cells (CA-VSMC); experiment: Phosphorylation in human coronary artery smooth muscle cells; format: cell-based; settings: HS38 10 µM, 40 min
rabbit ileum = experiment: RLC20 and MYPT1 phosphorylation in Ca2+-sensitized rabbit ileum; settings: HS38 50 µM
PIM2 = PIM2 (Homo sapiens, UniProt Q9P1W9); experiment: 33P-ATP filter-binding kinase assay; format: biochemical
ROCK2 = ROCK2 (Rattus norvegicus, UniProt Q62868); experiment: 33P-ATP filter-binding kinase assay; format: biochemical, human
IRAK4 = target: T1, IRAK4 (Homo sapiens, UniProt Q9NWZ3); experiment: 33P-ATP filter-binding kinase assay; format: biochemical
T1 sequence (Q9NWZ3 1-460): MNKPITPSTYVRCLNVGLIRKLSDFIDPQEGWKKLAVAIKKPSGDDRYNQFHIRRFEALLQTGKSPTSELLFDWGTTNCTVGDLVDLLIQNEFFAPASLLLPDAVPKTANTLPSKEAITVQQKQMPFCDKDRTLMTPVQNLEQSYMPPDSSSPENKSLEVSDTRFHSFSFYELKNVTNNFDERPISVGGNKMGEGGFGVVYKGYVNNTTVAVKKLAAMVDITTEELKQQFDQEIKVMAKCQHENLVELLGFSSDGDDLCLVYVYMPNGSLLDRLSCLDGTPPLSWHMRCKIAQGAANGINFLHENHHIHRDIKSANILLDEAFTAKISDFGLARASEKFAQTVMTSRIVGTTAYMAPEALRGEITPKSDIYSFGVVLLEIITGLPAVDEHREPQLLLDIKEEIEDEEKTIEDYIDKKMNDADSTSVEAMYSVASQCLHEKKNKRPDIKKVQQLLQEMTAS

Chain of ROCK2 (Q62868 2-543 limits assumed): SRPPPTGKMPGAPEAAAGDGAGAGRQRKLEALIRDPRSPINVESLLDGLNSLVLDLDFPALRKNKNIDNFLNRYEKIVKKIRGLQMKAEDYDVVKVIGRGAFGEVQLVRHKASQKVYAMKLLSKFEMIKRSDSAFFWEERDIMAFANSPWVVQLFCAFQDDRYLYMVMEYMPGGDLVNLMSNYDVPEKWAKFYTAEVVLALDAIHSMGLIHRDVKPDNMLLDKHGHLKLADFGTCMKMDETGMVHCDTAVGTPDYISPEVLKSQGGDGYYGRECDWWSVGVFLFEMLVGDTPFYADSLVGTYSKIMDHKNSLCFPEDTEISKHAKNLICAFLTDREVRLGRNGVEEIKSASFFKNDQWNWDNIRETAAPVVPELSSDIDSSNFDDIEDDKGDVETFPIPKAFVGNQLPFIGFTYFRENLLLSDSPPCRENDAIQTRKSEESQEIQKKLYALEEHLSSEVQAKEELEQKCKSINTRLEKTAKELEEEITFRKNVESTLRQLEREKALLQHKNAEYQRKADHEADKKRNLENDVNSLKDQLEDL
Chain of GFP-ZIPK (O43293 whole entry): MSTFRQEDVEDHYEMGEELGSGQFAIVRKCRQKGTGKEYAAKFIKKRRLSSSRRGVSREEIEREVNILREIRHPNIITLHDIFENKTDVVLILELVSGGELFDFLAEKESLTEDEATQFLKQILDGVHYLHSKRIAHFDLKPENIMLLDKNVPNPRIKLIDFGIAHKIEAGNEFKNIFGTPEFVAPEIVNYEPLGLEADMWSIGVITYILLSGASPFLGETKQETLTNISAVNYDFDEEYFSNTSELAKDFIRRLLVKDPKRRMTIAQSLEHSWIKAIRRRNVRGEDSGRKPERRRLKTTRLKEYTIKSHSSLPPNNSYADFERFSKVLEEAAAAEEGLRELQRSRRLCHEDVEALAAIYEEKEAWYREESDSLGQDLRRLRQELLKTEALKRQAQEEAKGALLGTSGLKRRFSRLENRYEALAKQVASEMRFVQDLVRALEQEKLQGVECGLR
Chain of DAPK3 (O43293 whole entry): as above
Chain of smMLCK (Q15746 1464-1719 limits assumed): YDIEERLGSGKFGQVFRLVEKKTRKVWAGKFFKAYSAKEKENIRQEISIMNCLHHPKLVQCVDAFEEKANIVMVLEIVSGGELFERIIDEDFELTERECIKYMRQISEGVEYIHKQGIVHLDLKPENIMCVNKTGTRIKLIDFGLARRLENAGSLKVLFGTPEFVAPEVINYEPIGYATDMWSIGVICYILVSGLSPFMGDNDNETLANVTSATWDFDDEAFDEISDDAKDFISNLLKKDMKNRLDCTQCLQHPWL
Chain of CK1α (P48729 whole entry): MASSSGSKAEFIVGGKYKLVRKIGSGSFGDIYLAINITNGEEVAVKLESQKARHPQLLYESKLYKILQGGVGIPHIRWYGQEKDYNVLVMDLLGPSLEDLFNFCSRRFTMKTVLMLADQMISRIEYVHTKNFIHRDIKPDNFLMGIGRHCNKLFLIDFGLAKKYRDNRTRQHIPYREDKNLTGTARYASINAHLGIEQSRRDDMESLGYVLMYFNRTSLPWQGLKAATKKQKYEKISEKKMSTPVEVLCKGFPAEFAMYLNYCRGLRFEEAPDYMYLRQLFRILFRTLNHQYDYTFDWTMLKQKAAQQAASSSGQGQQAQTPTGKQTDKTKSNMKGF
Chain of PIM2 (Q9P1W9 whole entry): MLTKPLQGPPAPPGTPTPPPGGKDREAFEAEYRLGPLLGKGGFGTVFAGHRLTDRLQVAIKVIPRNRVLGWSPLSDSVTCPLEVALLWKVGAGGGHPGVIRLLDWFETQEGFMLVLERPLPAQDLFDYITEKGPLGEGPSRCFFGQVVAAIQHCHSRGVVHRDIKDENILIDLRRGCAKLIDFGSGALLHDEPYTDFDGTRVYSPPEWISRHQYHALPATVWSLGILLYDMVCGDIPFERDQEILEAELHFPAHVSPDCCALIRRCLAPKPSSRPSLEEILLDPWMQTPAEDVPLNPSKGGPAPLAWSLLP
Chain of PIM1 (P11309 whole entry): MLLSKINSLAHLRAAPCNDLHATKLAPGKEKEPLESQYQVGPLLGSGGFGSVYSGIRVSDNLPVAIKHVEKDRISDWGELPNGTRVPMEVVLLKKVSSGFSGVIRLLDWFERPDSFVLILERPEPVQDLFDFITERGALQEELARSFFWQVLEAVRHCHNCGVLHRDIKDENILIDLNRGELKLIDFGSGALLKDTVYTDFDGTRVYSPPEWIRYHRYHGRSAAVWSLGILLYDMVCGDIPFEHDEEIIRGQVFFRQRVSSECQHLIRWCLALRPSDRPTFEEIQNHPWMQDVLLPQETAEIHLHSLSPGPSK
Chain of DAPK1 (P53355 whole entry): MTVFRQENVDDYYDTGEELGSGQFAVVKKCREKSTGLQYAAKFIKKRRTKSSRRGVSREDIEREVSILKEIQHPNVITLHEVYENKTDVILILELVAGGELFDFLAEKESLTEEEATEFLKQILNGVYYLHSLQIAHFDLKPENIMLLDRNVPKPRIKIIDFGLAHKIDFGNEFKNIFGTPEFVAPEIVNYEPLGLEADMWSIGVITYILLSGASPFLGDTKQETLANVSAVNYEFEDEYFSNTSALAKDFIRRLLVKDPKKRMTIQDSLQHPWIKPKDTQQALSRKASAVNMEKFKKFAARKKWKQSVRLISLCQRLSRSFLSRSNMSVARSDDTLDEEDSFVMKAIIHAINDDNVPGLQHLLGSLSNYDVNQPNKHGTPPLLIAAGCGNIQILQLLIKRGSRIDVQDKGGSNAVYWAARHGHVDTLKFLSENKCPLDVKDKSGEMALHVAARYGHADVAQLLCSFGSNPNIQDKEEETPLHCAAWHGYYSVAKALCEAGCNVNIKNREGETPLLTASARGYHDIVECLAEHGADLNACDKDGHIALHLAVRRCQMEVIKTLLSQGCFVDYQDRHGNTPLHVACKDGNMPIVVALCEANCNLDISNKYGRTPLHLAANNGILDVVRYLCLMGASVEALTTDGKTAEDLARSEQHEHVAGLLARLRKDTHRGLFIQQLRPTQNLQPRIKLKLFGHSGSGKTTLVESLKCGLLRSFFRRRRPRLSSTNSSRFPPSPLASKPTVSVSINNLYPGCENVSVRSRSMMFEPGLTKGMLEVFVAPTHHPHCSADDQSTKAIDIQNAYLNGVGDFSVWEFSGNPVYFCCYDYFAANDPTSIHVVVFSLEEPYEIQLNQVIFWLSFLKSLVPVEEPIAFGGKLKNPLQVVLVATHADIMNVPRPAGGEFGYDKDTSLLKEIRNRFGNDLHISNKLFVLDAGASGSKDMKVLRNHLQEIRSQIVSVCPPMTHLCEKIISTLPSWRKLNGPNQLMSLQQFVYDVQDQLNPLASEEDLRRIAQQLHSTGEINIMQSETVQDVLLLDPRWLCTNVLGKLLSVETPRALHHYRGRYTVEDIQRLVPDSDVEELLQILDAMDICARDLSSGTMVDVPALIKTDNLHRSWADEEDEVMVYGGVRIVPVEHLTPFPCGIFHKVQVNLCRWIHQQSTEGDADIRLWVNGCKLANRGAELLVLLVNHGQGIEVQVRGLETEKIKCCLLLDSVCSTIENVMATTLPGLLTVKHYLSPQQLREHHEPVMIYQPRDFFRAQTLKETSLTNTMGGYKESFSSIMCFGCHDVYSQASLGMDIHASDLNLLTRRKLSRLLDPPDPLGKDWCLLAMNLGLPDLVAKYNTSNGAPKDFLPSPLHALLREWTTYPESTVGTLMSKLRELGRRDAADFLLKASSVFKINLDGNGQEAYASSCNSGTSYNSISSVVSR
Chain of PKN2 (Q16513 whole entry): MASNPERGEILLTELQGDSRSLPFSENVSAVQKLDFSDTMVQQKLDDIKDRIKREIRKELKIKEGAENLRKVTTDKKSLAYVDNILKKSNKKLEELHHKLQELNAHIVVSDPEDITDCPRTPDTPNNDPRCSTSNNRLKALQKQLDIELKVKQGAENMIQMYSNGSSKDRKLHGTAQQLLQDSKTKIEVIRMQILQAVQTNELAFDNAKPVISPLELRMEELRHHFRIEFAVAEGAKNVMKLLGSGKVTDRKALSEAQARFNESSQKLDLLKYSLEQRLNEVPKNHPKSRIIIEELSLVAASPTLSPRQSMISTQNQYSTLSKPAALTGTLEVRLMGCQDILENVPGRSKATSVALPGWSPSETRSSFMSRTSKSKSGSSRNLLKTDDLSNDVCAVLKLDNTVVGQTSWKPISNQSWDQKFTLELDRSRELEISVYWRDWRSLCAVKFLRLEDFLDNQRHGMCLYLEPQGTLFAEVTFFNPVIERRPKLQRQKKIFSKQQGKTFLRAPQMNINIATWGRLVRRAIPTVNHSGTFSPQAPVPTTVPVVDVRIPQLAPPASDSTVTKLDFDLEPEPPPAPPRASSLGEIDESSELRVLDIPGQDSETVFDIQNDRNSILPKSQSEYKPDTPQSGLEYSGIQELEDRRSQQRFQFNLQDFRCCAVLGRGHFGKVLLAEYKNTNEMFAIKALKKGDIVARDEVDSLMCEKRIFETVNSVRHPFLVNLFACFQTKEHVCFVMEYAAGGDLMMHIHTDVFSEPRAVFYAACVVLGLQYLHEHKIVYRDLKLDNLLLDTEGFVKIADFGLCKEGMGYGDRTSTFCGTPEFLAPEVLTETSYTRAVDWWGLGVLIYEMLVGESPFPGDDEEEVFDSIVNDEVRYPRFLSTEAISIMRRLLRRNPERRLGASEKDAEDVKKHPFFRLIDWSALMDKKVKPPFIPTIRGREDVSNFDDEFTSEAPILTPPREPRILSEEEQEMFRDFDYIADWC

`O=c1[nH]c(SCCO)nc2c1cnn2-c1cccc(Cl)c1` [HS43, 1-(3-Chlorophenyl)-6-((2-hydroxyethyl)thio)-1,5-dihydro-4H-pyrazolo[3,4-d]pyrimidin-4-one] was tested, and the RLC20 phosphorylation [1] was “did not affect”, the “fold less potent than HS38” value (DAPK1) was ~ 5 fold and the “fold less potent than HS38 / lower affinity” value (DAPK3) was 5 fold and ~ 5 fold. The “time required to reach 50% of maximal contraction (t1/2 max)” value [2] was “did not significantly affect”, the maximum contractile force [2] was “did not significantly affect” and the “elution of GFP-ZIPK from ATP Sepharose” value (GFP-ZIPK) was “eluted far less GFP-ZIPK”. The “relative percent RLC20 phosphorylation, basal (unstimulated) state” value (aortic SM cells) was “did not significantly affect” and the “relative percent RLC20 phosphorylation, S1P stimulated state” value (aortic SM cells) was “did not significantly affect”.
In the case of `O=S(=O)(c1cccc2c(I)cccc12)N1CCCNCC1` [ML-7, reference compound], the “elution of GFP-ZIPK from ATP Sepharose” value (GFP-ZIPK) is reported as “failed to elute GFP-ZIPK”.
`CC(Sc1nc2c(cnn2-c2cccc(Cl)c2)c(=O)[nH]1)C(N)=O` (stereo not shown) [HS38, 2-((1-(3-chlorophenyl)-4-oxo-4,5-dihydro-1H-pyrazolo[3,4-d]pyrimidin-6-yl)thio)propanamide] was tested, and the RLC20 phosphorylation [1] was “significant reduction”, the inhibition (CK1α) was less than 10% and the inhibition (CaMK2) was less than 10%. The “fold less potent than against DAPK1 and PIM3” value (smMLCK) was ~ 100 fold, the inhibition (PKA) was less than 10% and the inhibition (PKN2) was less than 10%. For the same compound, the “fold less potent than against DAPK1 and PIM3” value (PIM1) was ~ 10 fold, the “lag time to the onset of force” value [3] was “increased” and the “rate of force development (t1/2)” value [3] was “increased”. For the same compound, the “phosphorylation state of Par-4” value [4] was “not significantly affected”, the “phosphorylation state of T855 of MYPT1” value [4] was “not significantly affected” and the “decrease in RLC20 phosphorylation” value ([4]; serum-free and 5% FBS conditions) was 21−23%. For the same compound, the “time required to reach 50% of maximal contraction (t1/2 max)” value [2] was “more than doubled”, the maximum contractile force [2] was “without significantly affecting” and the “MYPT1 Thr696 phosphorylation level” value (rabbit ileum) was “significantly reduced”. For the same compound, the RLC20 phosphorylation level (rabbit ileum) was “significantly reduced”, the “fold less potent than against DAPK1 and PIM3” value (PIM2) was ~ 100 fold and the IC50 (ROCK2) was greater than 200 µM. For the same compound, the “activity against ROCK2” value (ROCK2; ROCK2, duplicate validation) was “completely inactive”, the inhibition (ROCK2; read-out: % activity against kinase, ROCK2, kinome profile) was less than 10% and the “fold less potent than against DAPK1 and PIM3” value (IRAK4) was ~ 10 fold. The “increase in fluorescence above background” value (GFP-ZIPK; FLECS screen, elution of GFP-ZIPK, drug candidate 900 µM solution) was greater than 4 fold, the “elution of GFP-ZIPK from ATP Sepharose” value (GFP-ZIPK) was “produced a sigmoidal curve” and the “relative percent RLC20 phosphorylation, basal (unstimulated) state” value (aortic SM cells) was “significantly decreased”. The “relative percent RLC20 phosphorylation, S1P stimulated state” value (aortic SM cells) was “significantly decreased”.
